Reference: ChEMBL document CHEMBL1800057, “Discovery of dual inducible/neuronal nitric oxide synthase (iNOS/nNOS) inhibitor development candidate 4-((2-cyclobutyl-1H-imidazo[4,5-b]pyrazin-1-yl)methyl)-7,8-difluoroquinolin-2(1H)-one (KD7332) part 2: identification of a novel, potent, and selective series of benzimidazole-quinolinone …” (J Med Chem, 2010)

Assays:
[1] = AUC in mouse at 3 mg/kg, iv and 10 mg/kg, po; format: ADME, organism-based; details: plasma
Cytochrome P450 1A2 = biological target: T1, Cytochrome P450 1A2 (Homo sapiens, UniProt P05177); assay: Inhibition of human CYP1A2 at >100uM; format: ADME
T1 sequence (P05177 whole entry): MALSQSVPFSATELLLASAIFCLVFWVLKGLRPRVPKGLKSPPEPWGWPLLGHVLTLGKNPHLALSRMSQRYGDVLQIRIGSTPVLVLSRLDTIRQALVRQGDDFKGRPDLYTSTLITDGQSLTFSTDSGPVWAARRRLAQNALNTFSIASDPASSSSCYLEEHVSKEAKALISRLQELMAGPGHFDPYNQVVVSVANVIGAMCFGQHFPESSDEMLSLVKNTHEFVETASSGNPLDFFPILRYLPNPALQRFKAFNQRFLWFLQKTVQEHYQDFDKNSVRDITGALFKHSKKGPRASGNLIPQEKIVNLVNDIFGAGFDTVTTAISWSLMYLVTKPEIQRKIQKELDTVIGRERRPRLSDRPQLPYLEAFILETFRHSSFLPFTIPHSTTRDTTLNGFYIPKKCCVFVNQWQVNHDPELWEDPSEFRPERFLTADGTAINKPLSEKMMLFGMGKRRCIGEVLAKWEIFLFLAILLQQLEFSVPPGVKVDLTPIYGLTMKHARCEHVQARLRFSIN

Cytochrome P450 2D6 [2] = biological target: T2, Cytochrome P450 2D6 (Homo sapiens, UniProt P10635); assay: Inhibition of human CYP2D6 at >100 uM; format: ADME
Cytochrome P450 2C9 = Cytochrome P450 2C9 (Homo sapiens, UniProt P11712); assay: Inhibition of human CYP2C9; format: ADME
[3] = Half life in mouse at 3 mg/kg, iv and 10 mg/kg, po; details: in vivo
Liver = assay: Half life in mouse liver microsomes assessed as formation of oxidation product and glucuronide conjugate; format: ADME, Microsome
Procedure, shortened: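 Mouse liver microsomes run under combined phase I oxidation and phase II glucuronide conjugation; half-life reported in minutes.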

Cytochrome P450 3A4 = Cytochrome P450 3A4 (Homo sapiens, UniProt P08684); assay: Inhibition of human CYP3A4; format: ADME
Mus musculus = assay: Inhibition of LPS-induced iNOS activation in BALB/c mouse assessed as plasma nitrate levels administered via oral gavage before LPS challenge measured after 6 to 8 hrs using 2,3-diaminonaphthalene by fluorescence assay; format: functional
Procedure, shortened: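 Male BALB/c mice dosed by oral gavage (90% PEG/5% Tween 80/5% PVP + 0.5% w/v CMC) immediately before LPS (10 mg/kg ip in 0.9% NaCl). Mice killed at 6 h. EDTA plasma analysed for nitrate and drug levels; nitrite measured by DAN fluorescence.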

[4] = Oral bioavailability in mouse at 10 mg/kg; format: ADME, organism-based; details: in vivo
Cytochrome P450 2D6 [5] = biological target: T2, Cytochrome P450 2D6; assay: Inhibition of human CYP2D6; format: ADME
Cytochrome P450 2C19 = Cytochrome P450 2C19 (Homo sapiens, UniProt P33261); assay: Inhibition of human CYP2C19; format: ADME
Nitric oxide synthase 1 = Nitric oxide synthase 1 (Homo sapiens, UniProt P29475); assay: Inhibition of human nNOS expressed in HEK293 cells assessed as inhibition ionomycin induced nitric oxide production incubated for 24 hrs measured after 18 hrs of ionomycin challenge using 2,3-diaminonaphthalene by fluorescence assay; format: cell-based
Procedure, shortened: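 HEK293 cells transfected for 4 h at 37 °C with human nNOS (10 μg) or human eNOS (15 μg) plasmid (Fugene 6, 3:1). Cells replated at 5e5 cells/mL and dosed with compound at once; SEITU (100 μM final) as positive control. After 24 h, cells activated with A23187 (83 nM final) for eNOS or ionomycin (30 μM final) for nNOS. NO read 18 h later as nitrite-DAN fluorescence.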

[6] = Volume of distribution at steady state in mouse at 3 mg/kg, iv and 10 mg/kg, po; format: ADME, organism-based; details: in vivo, read-out: Vdss
[7] = Half life in mouse at 10 mg/kg, po; format: ADME, organism-based; parameters: dose 10 mg/kg, route oral; details: in vivo
[8] = Plasma clearance in mouse at 3 mg/kg, iv and 10 mg/kg, po; format: ADME, organism-based
[9] = Cmax in mouse at 3 mg/kg, iv and 10 mg/kg, po; format: ADME, organism-based; details: in vivo

Chain of Nitric oxide synthase 1 (P29475 whole entry): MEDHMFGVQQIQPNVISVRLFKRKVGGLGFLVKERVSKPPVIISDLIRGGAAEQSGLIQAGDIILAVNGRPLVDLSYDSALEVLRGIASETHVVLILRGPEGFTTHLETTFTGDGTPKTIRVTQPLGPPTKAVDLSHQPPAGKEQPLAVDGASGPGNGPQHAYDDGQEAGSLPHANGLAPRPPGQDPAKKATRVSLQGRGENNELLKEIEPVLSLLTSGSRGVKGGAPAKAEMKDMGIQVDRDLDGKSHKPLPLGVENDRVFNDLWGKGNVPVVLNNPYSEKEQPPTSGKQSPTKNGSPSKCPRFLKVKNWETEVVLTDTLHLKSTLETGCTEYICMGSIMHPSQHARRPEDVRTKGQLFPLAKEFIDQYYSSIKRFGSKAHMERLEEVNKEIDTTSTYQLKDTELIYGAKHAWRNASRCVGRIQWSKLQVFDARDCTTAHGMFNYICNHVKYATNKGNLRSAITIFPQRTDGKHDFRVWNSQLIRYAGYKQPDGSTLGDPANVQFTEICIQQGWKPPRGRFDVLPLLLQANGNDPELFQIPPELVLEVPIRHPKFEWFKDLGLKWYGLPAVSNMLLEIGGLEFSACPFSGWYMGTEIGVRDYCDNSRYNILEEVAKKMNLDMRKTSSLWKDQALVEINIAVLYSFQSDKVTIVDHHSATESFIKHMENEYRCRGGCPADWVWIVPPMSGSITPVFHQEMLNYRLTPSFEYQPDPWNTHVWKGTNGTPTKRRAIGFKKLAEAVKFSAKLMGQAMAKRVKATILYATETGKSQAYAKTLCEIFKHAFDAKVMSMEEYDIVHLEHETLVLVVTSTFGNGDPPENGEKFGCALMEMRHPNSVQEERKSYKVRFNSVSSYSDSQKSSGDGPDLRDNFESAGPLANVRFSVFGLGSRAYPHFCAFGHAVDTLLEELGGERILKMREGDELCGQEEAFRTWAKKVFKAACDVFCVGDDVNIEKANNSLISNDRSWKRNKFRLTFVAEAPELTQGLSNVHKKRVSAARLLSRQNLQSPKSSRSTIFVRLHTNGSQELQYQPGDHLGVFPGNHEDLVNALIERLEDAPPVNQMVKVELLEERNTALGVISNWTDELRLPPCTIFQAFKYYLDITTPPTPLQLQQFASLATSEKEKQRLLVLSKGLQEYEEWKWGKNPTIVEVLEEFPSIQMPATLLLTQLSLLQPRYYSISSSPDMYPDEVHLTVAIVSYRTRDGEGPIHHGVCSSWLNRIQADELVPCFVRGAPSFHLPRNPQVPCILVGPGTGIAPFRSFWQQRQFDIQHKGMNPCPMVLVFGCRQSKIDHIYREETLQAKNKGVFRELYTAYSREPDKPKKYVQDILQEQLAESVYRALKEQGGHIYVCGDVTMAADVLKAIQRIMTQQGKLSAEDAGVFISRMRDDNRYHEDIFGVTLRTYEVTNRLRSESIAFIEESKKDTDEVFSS
Chain of Cytochrome P450 2C9 (P11712 whole entry): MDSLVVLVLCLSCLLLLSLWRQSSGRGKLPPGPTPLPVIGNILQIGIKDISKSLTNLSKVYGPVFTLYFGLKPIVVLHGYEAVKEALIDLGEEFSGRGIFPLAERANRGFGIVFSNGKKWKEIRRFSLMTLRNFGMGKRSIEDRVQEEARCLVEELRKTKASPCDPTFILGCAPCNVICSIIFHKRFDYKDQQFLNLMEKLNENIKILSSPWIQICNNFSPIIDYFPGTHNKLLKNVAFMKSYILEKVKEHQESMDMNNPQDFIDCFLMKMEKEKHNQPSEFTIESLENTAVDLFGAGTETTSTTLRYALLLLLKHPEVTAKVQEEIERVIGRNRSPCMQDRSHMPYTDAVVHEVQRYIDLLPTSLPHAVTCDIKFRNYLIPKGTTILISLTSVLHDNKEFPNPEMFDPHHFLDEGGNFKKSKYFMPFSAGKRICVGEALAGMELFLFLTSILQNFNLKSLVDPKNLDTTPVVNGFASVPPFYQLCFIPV
Chain of Cytochrome P450 3A4 (P08684 whole entry): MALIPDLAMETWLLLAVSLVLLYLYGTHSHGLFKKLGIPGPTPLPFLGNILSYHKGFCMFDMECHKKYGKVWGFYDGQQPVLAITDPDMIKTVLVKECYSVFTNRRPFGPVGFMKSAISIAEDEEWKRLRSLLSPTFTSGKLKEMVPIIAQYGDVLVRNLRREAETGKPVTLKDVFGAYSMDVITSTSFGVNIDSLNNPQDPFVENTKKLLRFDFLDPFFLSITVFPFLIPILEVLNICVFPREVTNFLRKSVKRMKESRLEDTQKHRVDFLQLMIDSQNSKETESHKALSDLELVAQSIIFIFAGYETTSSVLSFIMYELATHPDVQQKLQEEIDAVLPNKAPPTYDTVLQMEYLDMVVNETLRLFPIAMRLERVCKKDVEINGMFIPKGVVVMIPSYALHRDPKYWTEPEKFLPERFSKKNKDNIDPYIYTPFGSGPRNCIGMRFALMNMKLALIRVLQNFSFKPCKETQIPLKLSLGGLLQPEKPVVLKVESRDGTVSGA
T2 sequence (P10635 whole entry): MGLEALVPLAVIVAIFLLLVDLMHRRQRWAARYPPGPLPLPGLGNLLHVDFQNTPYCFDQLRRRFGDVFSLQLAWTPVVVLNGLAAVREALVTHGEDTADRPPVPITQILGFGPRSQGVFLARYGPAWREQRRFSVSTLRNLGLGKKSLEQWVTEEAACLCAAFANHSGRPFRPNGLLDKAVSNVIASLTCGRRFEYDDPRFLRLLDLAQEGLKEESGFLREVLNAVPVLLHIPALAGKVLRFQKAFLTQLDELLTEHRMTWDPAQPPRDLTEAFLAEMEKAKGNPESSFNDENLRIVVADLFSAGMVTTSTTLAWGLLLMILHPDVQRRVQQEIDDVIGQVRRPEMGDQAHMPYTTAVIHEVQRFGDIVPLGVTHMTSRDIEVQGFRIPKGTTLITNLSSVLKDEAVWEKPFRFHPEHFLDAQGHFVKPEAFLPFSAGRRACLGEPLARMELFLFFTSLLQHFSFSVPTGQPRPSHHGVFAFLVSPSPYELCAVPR
Chain of Cytochrome P450 2C19 (P33261 whole entry): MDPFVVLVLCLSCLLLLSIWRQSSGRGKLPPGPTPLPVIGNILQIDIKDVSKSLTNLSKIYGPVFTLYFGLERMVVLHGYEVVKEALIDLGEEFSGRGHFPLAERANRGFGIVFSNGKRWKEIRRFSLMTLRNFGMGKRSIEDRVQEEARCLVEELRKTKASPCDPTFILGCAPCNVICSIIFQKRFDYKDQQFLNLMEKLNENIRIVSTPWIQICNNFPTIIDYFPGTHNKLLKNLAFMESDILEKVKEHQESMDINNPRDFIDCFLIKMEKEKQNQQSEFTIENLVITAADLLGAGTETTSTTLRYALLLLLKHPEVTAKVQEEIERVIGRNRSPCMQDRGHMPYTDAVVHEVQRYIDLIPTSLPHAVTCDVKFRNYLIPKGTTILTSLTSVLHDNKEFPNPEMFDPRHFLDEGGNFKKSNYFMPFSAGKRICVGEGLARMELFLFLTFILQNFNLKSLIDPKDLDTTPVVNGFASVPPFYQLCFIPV

AUC [1] [ng·h/mL]	inhibition (INH) (Cytochrome P450 1A2) [%]	inhibition (INH) (Cytochrome P450 2D6 [2]) [%]	EC50 (Cytochrome P450 2C9) [µM]	half-life [3] [h]	t1/2 (Liver) [h]	EC50 (Cytochrome P450 3A4) [µM]	bioavailability [4] [%]	EC50 (Cytochrome P450 2D6 [5]) [µM]	EC50 (Cytochrome P450 2C19) [µM]	EC50 (Nitric oxide synthase 1) [µM]	Vd [6] [L/kg]	half-life [7] [h]	clearance [8] [mL/min/kg]	Cmax [9] [ng/mL]	SMILES	ED50 (Mus musculus) [mg/kg]
11000	< 50	< 50	29	6	0.783	> 60	39	> 100	> 60	0.3	6.8	1.8	6.1	–	CC(C)Cc1nc2nccnc2n1Cc1cc(=O)[nH]c2c(F)c(F)ccc12	0.5
–	< 50	< 50	> 60	2.1	> 2	> 100	62	> 100	> 38	0.3	0.39	2.3	4.5	15000	O=c1cc(Cn2c(C3CCC3)nc3nccnc32)c2ccc(F)c(F)c2[nH]1	1
13300	–	–	–	1.7	1.83	–	81	–	–	0.69	1.1	5.2	12	8700	CC(C)Cc1nc2ccccc2n1Cc1cc(=O)[nH]c2c(F)c(F)ccc12	–
25000	< 50	< 50	> 60	1.3	> 2	> 60	91	> 100	> 60	4.6	0.47	3.1	5.9	–	O=c1cc(Cn2c(C3CCC3)nc3nccnc32)c2cccc(F)c2[nH]1	1.5
15000	–	< 50	22	4	> 2	23	55	> 100	27	3	0.67	2.3	6.2	8800	O=c1cc(Cn2c(C3CC(F)(F)C3)nc3nccnc32)c2cccc(F)c2[nH]1	3
